Assay results: ChEMBL document CHEMBL4251710, “Antibacterial Muraymycins from Mutant Strains of Streptomyces sp. NRRL 30471” (J Nat Prod, 2018)
Converted amounts (≈) assume the structure as drawn.

How the values were obtained:
[1] = target: T1, Phospho-N-acetylmuramoyl-pentapeptide-transferase (Staphylococcus aureus, UniProt P0C1R8); test: Inhibition of Staphylococcus aureus MraY expressed in Escherichia coli membrane using Park's nucleotide as substrate pretreated for 30 mins followed by substrate addition measured up to 2 mins by fluorescence assay; format: cell membranes
T1 sequence (P0C1R8 whole entry): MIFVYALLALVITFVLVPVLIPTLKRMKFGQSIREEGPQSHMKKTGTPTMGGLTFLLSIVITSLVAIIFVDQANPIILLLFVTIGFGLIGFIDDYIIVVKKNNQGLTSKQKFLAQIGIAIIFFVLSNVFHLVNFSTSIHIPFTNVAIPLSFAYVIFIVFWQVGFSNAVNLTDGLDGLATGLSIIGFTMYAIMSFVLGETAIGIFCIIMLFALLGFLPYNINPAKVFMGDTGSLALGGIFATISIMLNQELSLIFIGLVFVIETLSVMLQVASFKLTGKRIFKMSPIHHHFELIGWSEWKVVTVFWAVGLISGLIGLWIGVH

Escherichia coli [2] = test: Antimicrobial activity against tolC deficient Escherichia coli JW5503 after 16 hrs by resazurin dye based assay; format: functional; settings: JW5503, 16 h
In short: (§1)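 Overnight cultures (16 h, 37 °C) were diluted 1000-fold, grown to OD600 0.4, then diluted 1000-fold again. Cells were exposed to serially diluted compound from a top final concentration of 256 or 32 μg/mL, against a 1% DMSO or water control. Plates were incubated 16 h at 37 °C, read at OD600 normalised to control, then given resazurin for 3 h. The MIC was the lowest concentration inhibiting growth.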

Staphylococcus aureus [3] = test: Antimicrobial activity against Staphylococcus aureus subsp. aureus str. Newman after 16 hrs by resazurin dye based assay; format: functional; in short: as §1
Escherichia coli [4] = test: Antimicrobial activity against Escherichia coli BL21(DE3) after 16 hrs by resazurin dye based assay; format: functional; in short: as §1
[5] = target: T2, Phospho-N-acetylmuramoyl-pentapeptide-transferase (Aquifex aeolicus (strain VF5), UniProt O66465); test: Inhibition of Aquifex aeolicus MraY expressed in Escherichia coli C41(DE3) using Park's nucleotide as substrate pretreated for 30 mins followed by substrate addition measured up to 2 mins by fluorescence assay
T2 sequence (O66465 whole entry): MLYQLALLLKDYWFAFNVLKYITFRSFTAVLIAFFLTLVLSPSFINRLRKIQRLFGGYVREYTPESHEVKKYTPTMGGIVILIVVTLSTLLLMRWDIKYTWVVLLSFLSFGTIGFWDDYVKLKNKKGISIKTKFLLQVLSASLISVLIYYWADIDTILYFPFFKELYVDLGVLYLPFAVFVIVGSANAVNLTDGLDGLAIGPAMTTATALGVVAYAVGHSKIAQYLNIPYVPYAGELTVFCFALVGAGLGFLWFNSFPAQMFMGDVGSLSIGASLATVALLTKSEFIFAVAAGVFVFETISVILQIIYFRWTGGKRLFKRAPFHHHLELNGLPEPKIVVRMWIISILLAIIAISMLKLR
In short: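 Purified His-MBP-tagged AaMraY was expressed in E. coli C41(DE3), extracted with DDM, purified on cobalt resin, protease-cleaved and gel-filtered in DM. The enzyme (1 μL at 0.1 mg/mL) was preincubated 30 min at room temperature with inhibitor, undecaprenyl phosphate, pH 7.5 Tris, KCl, MgCl2, 0.1% Triton X-100 and 0–5% DMSO. Dansylated Park's nucleotide was then added. Fluorescence (ex 355/em 520 nm) was followed, and the rate was taken from a linear fit over 0–2 min.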

Staphylococcus aureus [6] = test: Antimicrobial activity against Staphylococcus aureus infected in mouse; format: functional
Escherichia coli [7] = test: Antimicrobial activity against Escherichia coli harboring imp mutant; format: functional

| SMILES | IC50 [1] [pM] | MIC (Escherichia coli [2]) [µg/mL] | MIC (Staphylococcus aureus [3]) [µg/mL] | MIC (Escherichia coli [4]) [µg/mL] | IC50 [5] [pM] | ED50 (Staphylococcus aureus [6]) [mg/kg] | MIC (Escherichia coli [7]) [µg/mL] |
| --- | --- | --- | --- | --- | --- | --- | --- |
| CO[C@H]1[C@H](O[C@H]([C@H]2O[C@@H](n3ccc(=O)[nH]c3=O)[C@H](O)[C@@H]2O)[C@H](NCCCNC(=O)[C@@H](NC(=O)[C@@H](NC(=O)N[C@H](C(=O)O)C(C)C)[C@@H]2CCNC(=N)N2)[C@@H](OC(=O)CCCCCCCCCCC(C)C)C(C)C)C(=O)O)O[C@H](CN)[C@H]1O | 22.1 | 2 (≈ 1.73 µM) | 6 (≈ 5.19 µM) | 32 (≈ 27.7 µM) | 320 | – | – |
| CO[C@H]1[C@H](O[C@H]([C@H]2O[C@@H](n3ccc(=O)[nH]c3=O)[C@H](O)[C@@H]2O)[C@H](NCCCNC(=O)[C@@H](NC(=O)[C@@H](NC(=O)N[C@H](C(=O)O)C(C)C)[C@@H]2CCNC(=N)N2)[C@@H](OC(=O)CCCCCCCCCCCCC(C)C)C(C)C)C(=O)O)O[C@H](CN)[C@H]1O | 4 | 4 (≈ 3.38 µM) | 2 (≈ 1.69 µM) | 64 (≈ 54 µM) | – | – | – |
| CO[C@H]1[C@H](O[C@H]([C@H]2O[C@@H](n3ccc(=O)[nH]c3=O)[C@H](O)[C@@H]2O)[C@H](NCCCNC(=O)[C@@H](NC(=O)[C@@H](NC(=O)N[C@H](C(=O)O)C(C)C)[C@@H]2CCNC(=N)N2)[C@@H](O)C(C)C)C(=O)O)O[C@H](CNC(C)=O)[C@H]1O | 93 | 16 (≈ 16.2 µM) | > 32 | 256 (≈ 259 µM) | 1800 | – | – |
| CO[C@H]1[C@H](O[C@H]([C@H]2O[C@@H](n3ccc(=O)[nH]c3=O)[C@H](O)[C@@H]2O)[C@H](NCCCNC(=O)[C@@H](NC(=O)[C@@H](NC(=O)N[C@H](C(=O)O)C(C)C)[C@@H]2CCNC(=N)N2)[C@@H](O)C(C)C)C(=O)O)O[C@H](CN)[C@H]1O | 15.7 | 1 (≈ 1.06 µM) | > 32 | 8 (≈ 8.46 µM) | 350 | – | – |
| CO[C@H]1[C@H](O[C@H]([C@H]2O[C@@H](n3ccc(=O)[nH]c3=O)[C@H](O)[C@@H]2O)[C@H](NCCCNC(=O)[C@@H](NC(=O)[C@@H](NC(=O)N[C@H](C(=O)O)C(C)C)[C@@H]2CCNC(=N)N2)[C@@H](OC(=O)CCCCCCCCCCCCN(O)C(=N)N)C(C)C)C(=O)O)O[C@H](CN)[C@H]1O | – | – | – | – | – | 1.1 | < 0.03 |
